The text below walks through data of PubChem BioAssay.

Activity calls are given as the source filed them.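 Rule for the calls, unless noted: active = inhibition at or above 50% relative to wild type and mutant plate controls; inactive = inhibition below 50%.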

Assay [1] can be described thus: inhibitors of TNFa-induced NFkB p65 translocation, primary screen, imaging, HUVEC, MLSMR starter and 10KST1 sets (AID 438;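 active = inhibition above 20% together with a positive visual image hit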;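 note: compound added about 3h40 before a 20 min TNFalpha stimulation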;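 for inhibition: signal is the nuclear over cytoplasmic p65 intensity ratio per well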). The conditions noted are these: HUVEC TNFa-induced p65 nuclear translocation; cell count: measured here: nuclei count (cytotoxicity indicator), at 2.08 µM; inhibition: at 2 µM, stronger effect = higher value, 0% TNFa-plus-vehicle, 100% no-TNFa wells.
Assay [2] can be described thus: inhibitors of E-selectin induction by TNFa, primary screen, imaging, HUVEC, immunofluorescence, MLSMR starter and 10KST1 sets (AID 487;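 active = visually confirmed hit in the image check and inhibition above 20%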;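 for inhibition: signal is fraction of cell area covered by stained E-selectin grains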;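 for nuclei count: 100% = median nuclei count of all wells on the same plate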). The conditions noted are these: HUVEC TNFalpha-induced E-selectin immunofluorescence imaging, at 2 µM; inhibition: stronger effect = higher value; nuclei count: measured here: cell number, toxicity.
The nature of assay [3]: DUSP6 inhibitors restoring Erk phosphorylation by chemical complementation, primary imaging in DUSP6-transfected HeLa (AID 609;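 active = compounds giving at least 50% inhibition in the cell-based MKP-3 phosphatase rescue imaging test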;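 for inhibition: phospho-Erk level distribution per well compared with pooled transfected vehicle control wells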). As to conditions: HeLa MKP-3 transfected, phospho-Erk imaging KS statistic, at 10 µM, cells stimulated with TPA for 15 min.
Assay [4] has as its target Dual specificity protein phosphatase 6 (Homo sapiens) (UniProt Q16828). The description is as above. The conditions noted are these: HeLa MKP-3 transfected, phospho-Erk imaging KS statistic; at 10 µM; stronger effect = higher value; cells stimulated with TPA for 15 min.
The target of assay [5] is Voltage-gated potassium channel subunit beta-2 (Rattus norvegicus) (UniProt P62483). The experiment in a line: KvBeta enzyme negative modulators, primary screen, biochemical, NADPH fluorescence (AID 622;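 active = fluorescence slope higher than the sample average by over 3 SD, cut at about -0.22 in these data, passing the limit was not always enough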;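 note: slope of raw intensity against log time taken from 70 to 1610 s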). As to conditions: recombinant KvBeta, 4-cyanobenzaldehyde reduction, at 10 µM, stronger effect = higher value.
Sequence of Voltage-gated potassium channel subunit beta-2 (Rattus norvegicus) (P62483 whole entry, looked up): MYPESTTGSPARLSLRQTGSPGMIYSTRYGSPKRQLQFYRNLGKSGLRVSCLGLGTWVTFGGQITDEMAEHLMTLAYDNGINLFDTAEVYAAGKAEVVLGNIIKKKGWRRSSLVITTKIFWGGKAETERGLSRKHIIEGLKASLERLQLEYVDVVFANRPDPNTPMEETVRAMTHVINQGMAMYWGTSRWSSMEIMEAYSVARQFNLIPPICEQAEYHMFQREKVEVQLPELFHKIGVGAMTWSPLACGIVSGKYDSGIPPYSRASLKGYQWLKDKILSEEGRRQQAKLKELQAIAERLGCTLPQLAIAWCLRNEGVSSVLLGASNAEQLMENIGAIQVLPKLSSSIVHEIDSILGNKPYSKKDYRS
For assay [6] the target is unchanged. Nature of the assay: KvBeta positive modulators, primary screen, biochemical, NADPH fluorescence (AID 623;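 active = NADPH fluorescence slope more negative than the mean of all samples by about 3 SD, 99.7% confidence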;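 note: fluorescence intensity change per second fitted from 20 to 320 s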). As to conditions: Recombinant KvBeta, NADPH fluorescence decrease slope, 10 min; at 10 µM; stronger effect = lower value.
The target in assay [7] is Muscarinic acetylcholine receptor M4 (Homo sapiens) (UniProt P08173). The experiment in a line: compounds altering M4/GIRK thallium flux, either direction, primary screen, M4 allosteric agonist project, cell-based, HEK293 M4/GIRK, BTC-AM (AID 625;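 active = fluorescence slope after compound addition differing from the mean of all tested samples at 99.7% confidence, mostly higher but some lower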;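 note: thallium influx through GIRK channels coupled to M4 in HEK293 cells with BTC-AM dye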). As to conditions: at 10 µM, actives lie on both sides. The method, boiled down: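 Material: HEK293 cells with M4 receptor and GIRK channels; Times: cells overnight at 37 °C, BTC-AM loading 1 h, reads 2 min total; Technique: kinetic BTC-AM fluorescence sampled at 1 Hz, 10 s pre-addition baseline; Read-out basis: slope over 15–24 s of trace normalized to starting intensity; Controls: carbachol positive, DMSO negative.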
Sequence of Muscarinic acetylcholine receptor M4 (Homo sapiens) (P08173 whole entry, looked up): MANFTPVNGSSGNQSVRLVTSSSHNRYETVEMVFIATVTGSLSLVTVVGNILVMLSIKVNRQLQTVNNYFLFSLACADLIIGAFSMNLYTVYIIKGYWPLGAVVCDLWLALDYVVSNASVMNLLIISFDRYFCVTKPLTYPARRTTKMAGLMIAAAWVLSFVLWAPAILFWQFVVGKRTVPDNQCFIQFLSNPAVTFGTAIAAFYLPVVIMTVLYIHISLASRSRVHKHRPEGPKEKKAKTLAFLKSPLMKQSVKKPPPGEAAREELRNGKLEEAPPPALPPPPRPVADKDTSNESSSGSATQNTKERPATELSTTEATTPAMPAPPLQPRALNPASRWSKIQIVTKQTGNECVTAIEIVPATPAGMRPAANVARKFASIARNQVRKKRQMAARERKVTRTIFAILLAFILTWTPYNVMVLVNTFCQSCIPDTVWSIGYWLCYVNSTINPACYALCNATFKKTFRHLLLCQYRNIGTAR

The nature of assay [8]: inhibitors of larval lipid processing in zebrafish, primary screen, whole organism, PED6 fluorescence, gall bladder and intestine (AID 686;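 active = a full or partial loss of lipid-probe fluorescence in the fish gall bladder, intestine or both, judged by eye; inactive = no fluorescence loss, or compound toxic to the fish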;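 note: larvae 5 to 7 days old with five fish per well; signal comes from phospholipase A2 cleavage of quenched PED6 carried via bile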). As to conditions: Zebrafish larvae PED6 lipid processing, fluorescence scoring; screened at 20 µM (by protocol). The method, boiled down: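 Incubation: overnight exposure of larvae to compound plus PED6 / Test system: live zebrafish larvae aged 5-7 days, whole organism / Amount: 5 larvae per well / Read-out basis: visual per-well fluorescence inhibition score / Signal: visual fluorescence microscopy scoring of gall bladder, gut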

Assay [9] in a line: inhibitors of Chlamydomonas gravitaxis, primary screen, whole organism, Chlamydomonas reinhardtii, WT vs cilia-less mutant, absorbance, 96-well (AID 463189).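 Note: 0% = wild type cc124 cells in DMSO and 100% = ciliumless bld1 mutant cells.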 As to conditions: OD600 absorbance, 2 days, at 10 µM, stronger effect = higher value.
Setting [10] is: measured here: cell density z-score.
Setting [11] is: measured here: nuclear c-Myc green intensity z-score.
[12] abbreviates: measured here: nuclear pErk red intensity z-score, stronger effect = higher value.

Sequence of Dual specificity protein phosphatase 6 (Homo sapiens) (Q16828 whole entry, looked up): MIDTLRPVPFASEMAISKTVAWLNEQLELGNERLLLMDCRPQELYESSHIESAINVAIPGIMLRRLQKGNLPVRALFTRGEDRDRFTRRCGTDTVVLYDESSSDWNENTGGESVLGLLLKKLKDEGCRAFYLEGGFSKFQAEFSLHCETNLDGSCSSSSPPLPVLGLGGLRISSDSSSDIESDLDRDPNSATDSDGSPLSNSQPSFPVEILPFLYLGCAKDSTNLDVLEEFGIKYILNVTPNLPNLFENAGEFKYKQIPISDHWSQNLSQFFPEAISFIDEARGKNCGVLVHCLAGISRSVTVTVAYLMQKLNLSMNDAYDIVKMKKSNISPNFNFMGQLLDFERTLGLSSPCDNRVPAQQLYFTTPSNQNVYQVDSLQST

As for `CC(NC(=O)Nc1cccnc1)(C(F)(F)F)C(F)(F)F`, the cell count in assay [1] was determined as 706. Further, the inhibition is -5.1% (inactive) in assay [1], -177% (inactive) in [2], 7.93% (inactive) in [4] and 0.542% (inactive) in [9]. The same compound returned a nuclei count in assay [2] of 184%. Also, the values for the z-score in assay [3] (setting [10]), in assay [3] (setting [11]) and in assay [3] (setting [12]) were 0.533, -0.524 and 0.0759, respectively. Besides, the fluorescence slope was -0.454 (inactive) in assay [5] and 0.00556 (inactive) in assay [7]. The NADPH fluorescence slope in assay [6] was -0.000301 (inactive). The compound was called inactive in assay [8].

For the compound `CCc1nc2c(sc3nc(N4CCOCC4)c4c(c32)CC(C)(C)OC4)c(=O)o1`, in [1], the cell count came out at 537. Moreover, the inhibition was 0.8% (inactive) in [1], -123% (inactive) in assay [2], 3.42% (inactive) in assay [4] and -8.15% (inactive) in assay [9]. This compound came in with a nuclei count in assay [2] of 140%. The z-score in [3] (setting [10]) is -0.303; in [3] (setting [11]), 0.948; in [3] (setting [12]), -1.15. Also, the fluorescence slope is -0.479 (inactive) in [5] and 0.00481 (inactive) in [7]. Also, the NADPH fluorescence slope in assay [6] was -8.3e-05 (inactive). For the same compound, the compound was called inactive in assay [8].

For `COc1cc(C2C(C(=O)c3sc(C)nc3C)=C(O)C(=O)N2CCN(C)C)cc(OC)c1OC` (stereo unspecified), the cell count in [1] is 398. Further, the inhibition was 3.6% (inactive) in assay [1], -36.2% (inactive) in assay [2], 3.56% (inactive) in [4] and -3.66% (inactive) in assay [9]. The same compound gave a nuclei count in assay [2] of 155%. The z-score stood at 0.333 in assay [3] (setting [10]), 0.0451 in assay [3] (setting [11]) and 0.204 in assay [3] (setting [12]). The fluorescence slope is -0.446 (inactive) in assay [5] and 0.00444 (inactive) in assay [7]. In addition, the NADPH fluorescence slope in [6] was -0.000115 (inactive). Also, the call in assay [8] was inactive.

In the case of `CC(C)COc1ccc(C(=O)OCCN2CCOCC2)c(O)c1`, in assay [1], the cell count amounted to 551. Besides, the inhibition in assay [1] is -4.8% (inactive); in assay [2], 5.6% (inactive); in [4], 19.8% (inactive); in [9] it was 20.9% (inactive). Also, the nuclei count in assay [2] was 138%. The z-score is 0.333 in [3] (setting [10]), -1.8 in assay [3] (setting [11]) and 0.367 in assay [3] (setting [12]). In addition, the values for the fluorescence slope in assay [5] and in [7] were -0.366 (inactive) and 0.00568 (inactive), respectively. Besides, the NADPH fluorescence slope in assay [6] is -3.7e-07 (inactive). Moreover, the compound was classed as inactive in assay [8].

For `CCOC(=O)c1[nH]c2ccc(F)cc2c1N=C(C)N(CC)CC`, in [1], the cell count is 621. In addition, the inhibition in [1] is -7.1% (inactive); in assay [2], -132% (inactive); in assay [4], 1.9e-07% (inactive); in assay [9], -19.6% (inactive). The same compound yielded a nuclei count in assay [2] of 100%. Also, the z-score in [3] (setting [10]) is -2.41; in assay [3] (setting [11]), 0.938; in [3] (setting [12]), -0.403. In addition, the fluorescence slope in [5] is -0.497 (inactive); in assay [7], 0.00509 (inactive). The NADPH fluorescence slope in [6] was -8.7e-05 (inactive). Besides, in assay [8], the result was inactive.

As for `Cc1ccc(S(=O)(=O)NC(=O)Nc2ncc3c(n2)CC(c2ccco2)CC3=O)cc1` (stereo unspecified), in assay [1], the cell count was 662. Moreover, the inhibition is -3.8% (inactive) in [1], 45.8% (inactive) in assay [2], 22.1% (inactive) in [4] and -13.7% (inactive) in [9]. In assay [2], the nuclei count was found to be 89.6%. Further, the z-score in assay [3] (setting [10]) was 1.23; in assay [3] (setting [11]) it was -1.12; in [3] (setting [12]), -0.985. Besides, the values for the fluorescence slope in assay [5] and in assay [7] were -0.51 (inactive) and 0.00507 (inactive), respectively. The NADPH fluorescence slope in [6] is -2.8e-05 (inactive). Also, the compound was classed as inactive in assay [8].

Regarding `Cc1nnc2n(C3CCCCC3)c(=O)c3c4c(sc3n12)COC(C)(C)C4`, in assay [1], the cell count was found to be 471. The inhibition in assay [1] is -0.7% (inactive); in [2], -19% (inactive); in [4], -3.97% (inactive); in assay [9], 11.1% (inactive). The compound also registered a nuclei count in [2] of 96.4%. The z-score in [3] (setting [10]) was -2.3; in assay [3] (setting [11]), 1.13; in [3] (setting [12]), -0.467. Moreover, the figures for the fluorescence slope in [5] and in assay [7] were -0.389 (inactive) and 0.00567 (inactive), respectively. Also, the NADPH fluorescence slope in assay [6] was 7.7e-06 (inactive). For the same compound, the compound was called inactive in assay [8].

In the case of `Cn1c(=O)c2c(nc(NCc3ccco3)n2Cc2ccccc2Cl)n(C)c1=O`, the cell count in assay [1] was 502. Besides, the inhibition in assay [1] was -4.4% (inactive); in [2] it was -15.6% (inactive); in [4] it was 12.8% (inactive); in [9], -9.48% (inactive). In assay [2], the nuclei count was determined as 92.2%. In addition, the z-score was 0.653 in assay [3] (setting [10]), -0.74 in assay [3] (setting [11]) and 0.354 in assay [3] (setting [12]). Also, the fluorescence slope in assay [5] was -0.463 (inactive); in assay [7], 0.00464 (inactive). The NADPH fluorescence slope in assay [6] was -2.4e-05 (inactive). Besides, the compound was classed as inactive in [8].

On to `CC(=O)Oc1ccc2c(C)cc(=O)[nH]c2c1`, for which, in assay [1], the cell count turned out to be 666. The inhibition in [1] is -2% (inactive); in [2], -13% (inactive); in assay [4], 5.95% (inactive); in [9], 22.8% (inactive). In assay [2], this compound had a nuclei count of 99.4%. Moreover, the figures for the z-score in assay [3] (setting [10]), in assay [3] (setting [11]) and in [3] (setting [12]) were -0.72, 0.616 and 0.878, respectively. Besides, the fluorescence slope was -0.502 (inactive) in assay [5] and 0.00681 (inactive) in [7]. Further, the NADPH fluorescence slope in assay [6] was -0.000195 (active). Further, in assay [8], the outcome was inactive.

For the compound `Cn1c(=O)[nH]c(=O)c2c1nc(Br)n2CCSc1nnnn1-c1ccccc1`, the cell count in [1] is 639. Besides, the inhibition in [1] was 0.9% (inactive); in assay [2], -40.4% (inactive); in [4], 3.42% (inactive); in [9] it was 27.6% (inactive). In assay [2], the nuclei count was 177%. For the same compound, the z-score in assay [3] (setting [10]) was -0.541; in assay [3] (setting [11]), -0.392; in [3] (setting [12]), 1.24. Also, the fluorescence slope in [5] was -0.384 (inactive); in assay [7] it was 0.00586 (inactive). The NADPH fluorescence slope in [6] was -4e-05 (inactive). Moreover, in assay [8], the compound was classed as inactive.

As to `CC12CN3CC(=O)N4CC5(C)CN(CC(C)(C4)C5=O)C(=O)CN(C1)CC(C)(C3)C2=O`, the cell count in [1] was found to be 523. In addition, the inhibition in [1] was -11.2% (inactive); in assay [2] it was -128% (inactive); in assay [4], 1.42% (inactive); in assay [9], 6.7% (inactive). The nuclei count in assay [2] was 144%. The z-score in assay [3] (setting [10]) is 0.984; in assay [3] (setting [11]) it was -0.638; in assay [3] (setting [12]), -0.379. Further, the figures for the fluorescence slope in assay [5] and in [7] were -0.485 (inactive) and 0.00461 (inactive), respectively. Besides, in assay [6], the NADPH fluorescence slope was -0.000104 (inactive). For the same compound, in assay [8], the compound was classed as inactive.

For the compound `COCCOC(=O)c1c(C)oc2ccc(OC(=O)COc3c(F)c(F)c(F)c(F)c3F)cc12`, in [1], the cell count was determined as 524. Besides, the inhibition was -3.3% (inactive) in [1], -26.1% (inactive) in [2], -2.09% (inactive) in assay [4] and -9.48% (inactive) in assay [9]. In assay [2], the nuclei count turned out to be 98.8%. Moreover, the z-score was -0.212 in assay [3] (setting [10]), -0.943 in assay [3] (setting [11]) and 0.127 in [3] (setting [12]). Also, the fluorescence slope in assay [5] was -0.461 (inactive); in assay [7] it was 0.0112 (inactive). For the same compound, the NADPH fluorescence slope in assay [6] was -2.6e-05 (inactive). Moreover, the compound was classed as inactive in assay [8].
